# From PubChem BioAssay
# TRPC4 PAM = TRPC4 (mouse) allosteric potentiation. Q9QUQ5. HEK293 TRPC4beta/mu-opioid, DAMGO EC20, Fluo-4 Ca2+ flux; active compounds read high. B-score at 10 µM. 310,000 compounds, 0.42% hits;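 active means B-score of calcium response area above 5 SD of library B-scores, with initial fluorescence ratio within 5 SD of library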;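 further: B-score of integrated fluorescence ratio over time as area under calcium response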
# Platelet DG rel = modulates dense granule release in human platelets; human platelet-rich plasma, SFLLRN dense granule ATP release, luminescence; inhibition, %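 (compounds screened at 7.5 µM in platelet-rich plasma)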; 300,000 compounds, 0.22% hits;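 active means mean replicate score, as percent of positive control, at or above 50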
# TRPC6 inh = mouse TRPC6 channel inhibition. AID 2553. Q61143. B-score at 10 µM. HEK293-TRPC6, membrane potential dye, ACh-evoked depolarization; active compounds read low. 310,000 compounds, 1.1% hits;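 active means B-score under library mean minus 3 SD, initial fluorescence not abnormally high, positive integrated signal ratio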;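 further: B-score derived from integrated fluorescence ratio over the kinetic read; more negative B-score means stronger inhibition of depolarization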
# Target sequence (Q61143 whole entry, looked up): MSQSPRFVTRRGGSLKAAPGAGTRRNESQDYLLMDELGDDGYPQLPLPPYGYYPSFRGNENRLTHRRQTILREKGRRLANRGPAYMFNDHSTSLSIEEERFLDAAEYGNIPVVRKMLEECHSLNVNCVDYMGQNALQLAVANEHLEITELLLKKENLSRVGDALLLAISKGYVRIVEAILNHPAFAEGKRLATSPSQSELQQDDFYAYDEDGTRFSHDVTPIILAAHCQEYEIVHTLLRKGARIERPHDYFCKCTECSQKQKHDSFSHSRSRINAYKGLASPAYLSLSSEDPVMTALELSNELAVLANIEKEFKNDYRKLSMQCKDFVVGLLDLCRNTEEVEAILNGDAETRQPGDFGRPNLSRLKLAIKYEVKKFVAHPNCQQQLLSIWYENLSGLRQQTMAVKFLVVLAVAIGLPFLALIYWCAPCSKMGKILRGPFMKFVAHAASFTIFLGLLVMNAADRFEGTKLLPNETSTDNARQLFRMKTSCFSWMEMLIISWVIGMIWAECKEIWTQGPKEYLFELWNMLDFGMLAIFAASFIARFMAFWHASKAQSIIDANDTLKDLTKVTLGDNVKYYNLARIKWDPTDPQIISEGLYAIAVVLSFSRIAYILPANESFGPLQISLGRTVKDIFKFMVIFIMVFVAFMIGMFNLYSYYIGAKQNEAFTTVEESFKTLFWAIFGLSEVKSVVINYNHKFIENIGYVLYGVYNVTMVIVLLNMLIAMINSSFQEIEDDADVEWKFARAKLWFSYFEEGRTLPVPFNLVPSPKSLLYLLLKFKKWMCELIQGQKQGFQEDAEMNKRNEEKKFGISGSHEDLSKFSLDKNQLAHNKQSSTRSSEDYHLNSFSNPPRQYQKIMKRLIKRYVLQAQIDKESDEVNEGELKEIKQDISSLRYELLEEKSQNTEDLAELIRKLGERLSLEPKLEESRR
# TRPC6 act = activators of mouse TRPC6 channel; Q61143; HEK293-TRPC6 membrane potential dye fluorescence; active compounds read high; B-score at 10 µM; 310,000 compounds, 0.13% hits;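 active means B-score of the integrated fluorescence ratio above library mean plus 3 SD, and starting fluorescence ratio within library mean plus 5 SD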;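 further: higher score means more depolarization so channel activation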
# TRPC4 block = inhibitors of mouse TRPC4 channel. HEK293 TRPC4beta/mu-opioid, DAMGO-evoked Fluo4 calcium flux; active compounds read low. B-score at 10 µM. 300,000 compounds, 0.39% hits;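 active means B-score over 3 SD under the library average, no early fluorescence shift, positive overall ratio signal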
#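 Assay system: HEK293 cells with stable TRPC4beta plus mu-opioid receptor expression. Dosing: single dose. Measured by: Fluo4 Ca2+ flux fluorescence. Also added: DAMGO in two steps, submaximal then maximal. Read-out: B score from integrated Fluo4 fluorescence ratio.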
# TRPC4 act = activators of mouse TRPC4 channel. HEK293 TRPC4beta/mu-opioid, Fluo4 calcium fluorescence; active compounds read high. B-score at 10 µM. 310,000 compounds, 0.49% hits. AID 2237;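 active means B-score above 5 SD of library B-scores, and initial fluorescence ratio not above library mean plus 5 SD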;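 further: positive B-score marks a calcium rise read as TRPC4 activation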
#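 system = HEK293 cells stably co-expressing mouse TRPC4beta and mu-opioid receptor | schedule = Fluo4 dye loading 45 min at room temperature, 110 s recording | measure = B-scored integrated calcium fluorescence ratio | signal = Fluo4 calcium-sensitive dye fluorescence, kinetic, 1 Hz baseline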
# TRPC4 sel inh 2 = second selectivity test of TRPC6 inhibitors: effect on mouse TRPC4; shares compounds with TRPC6 inh; HEK293 TRPC4/MOR, membrane potential dye fluorescence; channel activated by saturating DAMGO dose; inhibition, % at 10 µM; 920 compounds, 42% hits; AID 2776;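 active means compounds whose fluorescence signal differed from control wells by over 3 SD, either direction, in both duplicate plates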
# TRPC4 spec = selectivity of TRPC6 inhibitors: effect on mouse TRPC4; AID 2777; HEK293 TRPC4/mu-opioid, membrane potential fluorescence; activity change, negative = inhibition, % at 10 µM; shares compounds with TRPC6 inh; 920 compounds, 61% hits;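 active means rise or fall in signal beyond 3 SD of buffer-only wells in both replicate plates, either sign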;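 further: integrated kinetic ratio of fluorescence range over baseline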
# HEK293 MPD ctr 2-1 = parental HEK293 nonspecific activity of TRPC6 inhibitors, second screen; shares compounds with TRPC6 inh; parental HEK293 membrane potential dye fluorescence; maximal acetylcholine challenge after compound addition; signal change vs control, % at 10 µM; 920 compounds, 31% hits; AID 2779;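 active means membrane potential signal moving either way by over 3 SD of the maximum-effect control, in both duplicate plates, meaning non-specific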
# HEK293 MPD ctr-1 = parental HEK293 nonspecific activity of TRPC6 inhibitors | shares compounds with TRPC6 inh | parental HEK293 membrane potential dye fluorescence | membrane potential signal change, % at 10 µM | 920 compounds, 60% hits | AID 2780;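 active means membrane potential signal shifting up or down by more than 3 SD of buffer-only wells, on both duplicate plates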
# HEK293 MPD ctr-2 = parental HEK293 nonspecific activity of TRPC6 modulators; shares compounds with TRPC6 inh; AID 488924; membrane potential signal change, % at 10 µM; 2,400 compounds, 51% hits; membrane potential dye fluorescence;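 active means membrane potential signal moves up or down beyond 5 SD from buffer-only wells, on both duplicate plates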
# HEK293 MPD ctr 2-2 = parental HEK293 nonspecific activity of TRPC6 modulators, second screen. 2,400 compounds, 14% hits. shares compounds with TRPC6 inh. inhibition, % at 10 µM. membrane potential dye fluorescence; after compound, maximal acetylcholine stimulation;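 active means membrane potential signal drops by more than 5 SD from the mean control signal, in both duplicate plates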;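 further: plate controls were acetylcholine ECmax control wells for no effect and buffer only wells for full effect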
# TRPC4/MOR mod = selectivity of TRPC6 modulators against mouse TRPC4 | shares compounds with TRPC6 inh | HEK293 TRPC4/mu-opioid, membrane potential fluorescence | percent change from control (negative = decrease, positive = increase), % at 10 µM | 2,400 compounds, 69% hits;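 active means membrane potential signal moved up or down beyond 5 SD of buffer control wells, in both duplicate plates, actives on both sides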;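 further: plate controls were assay buffer wells for no effect and DAMGO maximal-effect wells for full effect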
# TRPC4/MOR inh 2 = mouse TRPC4 off-target activity of TRPC6 modulators, second screen; shares compounds with TRPC6 inh; 2,400 compounds, 55% hits; inhibition, % at 10 µM; HEK293 TRPC4/mu-opioid, membrane potential dye fluorescence; stimulated with maximal-effect DAMGO;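 active means drop in membrane potential signal beyond 5 SD of the control wells in both duplicate plates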;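 further: TRPC4 counter screen for TRPC6 hits run under conditions tuned for TRPC6 not TRPC4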
# TRPC6 inh conf = confirmation of mouse TRPC6 inhibitors; shares compounds with TRPC6 inh; HEK293-TRPC6, membrane potential dye, ACh-evoked depolarization; inhibition, % at 10 µM; 3,300 compounds, 43% hits; AID 488960;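 active means fluorescence ratio falls more than 5 SD below the full-stimulation control mean, in both duplicate runs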;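 further: integrated fluorescence ratio of peak minus minimum over baseline after agonist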
# TRPC6 act confirm = confirmation of mouse TRPC6 activators | shares compounds with TRPC6 inh | activation, % at 10 µM | 2,800 compounds, 11% hits | HEK293-TRPC6 membrane potential dye fluorescence, FDSS | AID 488961;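 active means ratio signal rise beyond 5 SD above unstimulated control wells' mean, seen in both duplicate runs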;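 further: plate controls were buffer EC0 wells for no effect and acetylcholine ECmax response for full effect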
# * hit, by the source's call; i = inactive; · = no result shown. Shown are actives, neighbours in structure and some others; about 2.5% of the full set was active somewhere.
SMILES,TRPC4 PAM,Platelet DG rel,TRPC6 inh,TRPC6 act,TRPC4 block,TRPC4 act,HEK293 MPD ctr-2,HEK293 MPD ctr 2-2,TRPC4/MOR mod,TRPC4/MOR inh 2,TRPC6 inh conf,TRPC6 act confirm,others
CC1CCN(CCc2nc3cc(NS(=O)(=O)c4ccccc4)ccc3n2C)CC1,i,0,i,i,i,i,·,·,·,·,·,·,
Cc1cccc(/C(N)=N/OC(=O)COc2ccc(Cl)cc2)c1,i,1,i,i,i,i,·,·,·,·,·,·,
CSc1nccc(N/N=C/c2ccccc2)n1,i,3,i,i,i,i,·,·,·,·,·,·,
Clc1ccc2nc(CN3CCCCC3)cn2c1,i,-2,i,i,i,i,·,·,·,·,·,·,
CC(C)OCCCNc1ncnc2c1[nH]c1ccccc12,i,-3,i,i,i,i,·,·,·,·,·,·,
C(=N\c1nc2ccccc2n1Cc1ccccc1)/c1cccs1,i,5,i,i,i,i,·,·,·,·,·,·,
Cn1cnnc1SCC(C)(C)NS(=O)(=O)c1ccc(Cl)cc1,i,-11,i,i,i,i,·,·,·,·,·,·,
O=C(Nc1ccc2nccnc2c1)c1cnccn1,i,4,-5.8*,i,i,i,-272%*,i,-48%*,42%*,49%*,i,
Cc1nnc(SCCn2c(N3CCN(Cc4ccccc4)CC3)nc3c2c(=O)[nH]c(=O)n3C)s1,i,-8,-7.8*,i,i,i,-278%*,i,-44%*,i,i,i,
Cc1ccc(C)c2nc3sc(C(=O)N4CCOCC4)c(N)c3cc12,i,-1,-8.7*,33*,i,74*,898%*,i,128%*,i,i,78%*,
Cc1cc(C)cc(N(CCC#N)C(=O)COC(=O)C2CCN(c3ccc(C(F)(F)F)cn3)CC2)c1,i,-3,-6.4*,i,i,i,i,i,14%*,i,i,i,
COc1ccc(CCC(C)N(C)Cc2ccccc2)cc1 (stereo unspecified),i,-10,i,i,i,i,·,·,·,·,·,·,
COc1cc(/C=C2/SC(=S)N(CC3CCCO3)C2=O)ccc1O (stereo unspecified),i,-3,i,16*,i,i,212%*,i,89%*,i,i,40%*,
Cc1ccc(-c2nn(-c3cc(N4CCNCC4)ccc3[N+](=O)[O-])c(=O)c3ccccc23)cc1,i,1,-9.6*,i,i,i,·,·,·,·,i,i,TRPC4 sel inh 2=51%*;TRPC4 spec=-11%*;HEK293 MPD ctr 2-1=i;HEK293 MPD ctr-1=i
CC1CCCN(C(=O)COc2ccc(-c3ccccc3)cc2)C1 (stereo unspecified),i,12,-6*,i,i,i,i,i,10%*,i,i,·,
OCCCN=c1cc(-c2ccccc2)oc2ccc(Cl)cc12,i,-4,-7.3*,i,i,i,·,·,·,·,77%*,i,TRPC4 sel inh 2=68%*;TRPC4 spec=-19%*;HEK293 MPD ctr 2-1=i;HEK293 MPD ctr-1=-386%*
CCOC(=O)/C(=N\O)C1=NC(C)(C)Cc2ccccc21,i,8,i,i,i,i,·,·,·,·,·,·,
COc1ccccc1NC(=O)CCN1CCN(C)CC1,i,-6,i,i,i,i,·,·,·,·,·,·,
CCc1noc(C)c1C(=O)Nc1ccc(-c2nnc3n2CCCCC3)cc1,i,-12,-5*,i,i,i,i,i,i,i,i,i,
CC(=O)c1cc(-c2ccc(F)cc2)n(CCC(=O)Nc2cccnc2)c1C,i,0,i,i,i,i,·,·,·,·,·,·,
CC(=O)Nc1ccc(/C=N/NC(=O)c2cccc(S(=O)(=O)N3CCOCC3)c2)cc1,i,-2,i,i,i,i,·,·,·,·,·,·,
Cc1ccc(NC(=S)NCc2ccc(Cl)cc2)c(C)c1,i,-31,i,i,i,i,·,·,·,·,·,·,
N/C(=N\OC(=O)c1ccc(=O)n(Cc2ccccc2)c1)c1ccccn1,i,1,i,i,i,i,·,·,·,·,·,·,
Cc1cccc(NS(=O)(=O)c2cccc(C(=O)N3CCN(c4ccccn4)CC3)c2)c1,i,12,-10*,i,i,i,·,·,·,·,79%*,·,TRPC4 sel inh 2=i;TRPC4 spec=2.7%*;HEK293 MPD ctr 2-1=220%*;HEK293 MPD ctr-1=1.3%*
CCN(CC)CC(=O)N1c2ccccc2Sc2ccc(Cl)cc21,i,0,-8.2*,i,i,i,·,·,·,·,i,·,TRPC4 sel inh 2=i;TRPC4 spec=6.0%*;HEK293 MPD ctr 2-1=i;HEK293 MPD ctr-1=7.4%*
